Measurements from ChEMBL document CHEMBL5500386, “Design, synthesis and bioactivity evaluation of 4-hydroxycoumarin derivatives as potential anti-inflammatory agents against acute lung injury and colitis” (Eur J Med Chem, 2024).
Calls of active or inactive are those of the source. No cut-off for these calls is given here.

Experiments:
J774.A1 [1] = test: Antiinflammatory activity in LPS-induced mouse J774.A1 cells assessed as reduction in IL-6 mRNA transcription pretreated for 2 hrs followed by LPS stimulation and measured after 6 hrs by RT-qPCR analysis; type: functional, cell-based; conditions: dose 2.5-10 µM
In short: (§1)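 J774A.1 or THP-1 cells pretreated with compound for 2 h, then LPS 0.5 μg/mL for 6 h, in triplicate. Total RNA extracted and reverse-transcribed. IL-6 quantified by RT-qPCR over 40 cycles and normalised to β-actin.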

THP-1 = test: Antiinflammatory activity in LPS-induced human THP-1 cells assessed as reduction in IL-6 mRNA transcription pretreated for 2 hrs followed by LPS stimulation and measured after 6 hrs by RT-qPCR analysis; type: functional, cell-based; conditions: dose 2.5-10 µM; in short: as §1
J774.A1 [2] = test: Inhibition of LPS-induced NF-kappaB activation in mouse J774.A1 cells assessed as reduction in p65 phosphorylation at 5 to 20 uM pretreated for 2 hrs followed by LPS stimulation and measured after 30 mins by Western blot analysis; type: cell-based; conditions: dose 5-20 µM, time 2.5 hrs
In short: (§2)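 J774A.1 macrophages pretreated with 20, 10 or 5 μM for 2 h, then LPS 0.5 μg/mL for 30 min. RIPA lysates quantified by Bradford. 40 μg run on 12.5 % SDS-PAGE and transferred to PVDF. Blocked 1.5 h in BSA, primary antibody overnight at 4 °C, secondary 2 h at room temperature, detected by ECL.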

J774.A1 [3] = test: Inhibition of LPS-induced MAPK activation in mouse J774.A1 cells assessed as reduction in JNK phosphorylation at 5 to 20 uM pretreated for 2 hrs followed by LPS stimulation and measured after 30 mins by Western blot analysis; type: cell-based; conditions: dose 5-20 µM, time 2.5 hrs; in short: as §2
[4] = molecular target: Interleukin-1 receptor-associated kinase 1 (Homo sapiens) (UniProt P51617); test: Inhibition of IRAK1 (unknown origin) at 10 uM relative to control
Mus musculus [5] = test: Protection against LPS-induced C57BL/6 mouse model of acute lung injury assessed as reduction in IL-6 level in BALF at 20 mg/kg, po administered 3 times for every 12 hrs followed by LPS stimulation at 5 mg/kg and measured after 6 hrs by ELISA; type: functional, organism-based; conditions: time 30.0 hrs
In short: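 C57BL/6 mice, 6 per group. Gavaged at 20 mg/kg three times at 12 h intervals; controls received saline, and dexamethasone 20 mg/kg served as reference. After the last dose, LPS 5 mg/kg given intratracheally. At 6 h, blood collected for serum IL-6 by ELISA. Left lung lavaged with 3 × 200 μL saline, and BALF assayed for IL-6, total protein and neutrophil count. Mean ± SEM, n = 6.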

Mus musculus [6] = test: Protection against LPS-induced C57BL/6 mouse model of acute lung injury assessed as reduction in inflammatory cell infiltration in lung at 20 mg/kg, po administered 3 times for every 12 hrs followed by LPS stimulation at 5 mg/kg and measured after 6 hrs by H and E staining based analysis; type: functional, organism-based; conditions: time 30.0 hrs
In short: (§3)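 LPS-induced ALI in C57BL/6 mice: 20 mg/kg orally three times at 12 h intervals, then intratracheal LPS 5 mg/kg, killed at 6 h. Lungs paraffin-embedded, cut into 5 μm sections and H&E stained. Viewed at ×20.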

Mus musculus [7] = test: Protection against LPS-induced C57BL/6 mouse model of acute lung injury assessed as reduction in thickening of the alveolar septum in lungs at 20 mg/kg, po administered 3 times for every 12 hrs followed by LPS stimulation at 5 mg/kg and measured after 6 hrs by H and E staining based analysis; type: functional, organism-based; conditions: time 30.0 hrs; in short: as §3
Mus musculus [8] = test: Protection against LPS-induced C57BL/6 mouse model of acute lung injury assessed as reduction in destruction of the alveolar cell structure at 20 mg/kg, po administered 3 times for every 12 hrs followed by LPS stimulation at 5 mg/kg and measured after 6 hrs by H and E staining based analysis; type: functional, organism-based; conditions: time 30.0 hrs; in short: as §3
Mus musculus [9] = test: Protection against LPS-induced C57BL/6 mouse model of acute lung injury assessed as reduction in immune markers at 20 mg/kg, po administered 3 times for every 12 hrs followed by LPS stimulation at 5 mg/kg and measured after 6 hrs by immunohistochemical staining based analysis; type: functional, organism-based; conditions: time 30.0 hrs
In short: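 LPS-induced ALI in C57BL/6 mice: 20 mg/kg orally three times at 12 h intervals, then intratracheal LPS 5 mg/kg, lungs taken at 6 h. F4/80 IHC: xylene deparaffinisation, citrate pH 6 retrieval for 25 min, primary antibody at 4 °C for 12 h, secondary 1:2000, DAB and hematoxylin. Viewed at ×20.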

Mus musculus [10] = test: Antiinflammatory activity in DSS-induced male C57BL/6 mouse model of inflammatory bowel disease assessed as increase in colon length at 20 mg/kg, IG administered with compound and DSS for 7 days followed by DSS replacement with distilled water for 3 days; type: functional, organism-based; conditions: time 10.0 day
Mus musculus [11] = test: Antiinflammatory activity in DSS-induced male C57BL/6 mouse model of inflammatory bowel disease assessed as decrease in disease index at 20 mg/kg, IG administered with compound and DSS for 7 days followed by DSS replacement with distilled water for 3 days; type: functional, organism-based; conditions: time 10.0 day
[12] = Acute toxicity in male ICR mouse assessed as adverse effects at 500 to 1000 mg/kg, po administered daily for 10 days and measured daily; type: organism-based; conditions: in vivo, 240 h, dose 500-1000 mg/kg, time 10 day
In short: (§4)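 Male ICR mice (8 weeks, 30 g ± 2 g), acclimatised 1 week, randomised into 1000 mg/kg, 500 mg/kg and untreated control groups (n = 24 total). Dosed by daily gavage, compound dissolved in 0.5 % DMSO then added to normal saline. Body weight and behaviour recorded daily. Euthanised after 10 days; heart, liver, spleen, lung and kidney examined by H&E staining.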

[13] = Acute toxicity in male ICR mouse assessed as reduction in body weight at 500 to 1000 mg/kg, po administered daily and measured on day 1; type: organism-based; conditions: in vivo, 24 h, dose 500-1000 mg/kg, time 1 day; in short: as §4
[14] = Acute toxicity in male ICR mouse assessed as reduction in body weight at 500 to 1000 mg/kg, po administered daily for 10 days and measured daily for 2 to 10 days; type: organism-based; conditions: in vivo, 240 h, dose 500-1000 mg/kg, time 10 day; in short: as §4
[15] = Acute toxicity in male ICR mouse assessed as histopathological changes in heart at 500 to 1000 mg/kg, po administered daily for 10 days by H and E staining based analysis; type: organism-based; conditions: in vivo, 240 h, dose 500-1000 mg/kg, time 10 day; in short: as §4
[16] = Acute toxicity in male ICR mouse assessed as histopathological changes in liver at 500 to 1000 mg/kg, po administered daily for 10 days by H and E staining based analysis; type: organism-based; conditions: in vivo, 240 h, dose 500-1000 mg/kg, time 10 day; in short: as §4
[17] = Tmax in male Sprague-Dawley rat at 10 mg/kg, po measured upto 24 hrs by triple quadrupole mass spectrometric analysis; type: ADME, organism-based; conditions: in vivo
In short: (§5)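 Male SD rats (8 weeks, 200 g ± 20 g), n = 3 per route. Oral: 10 mg/kg by gavage in 0.05 % DMSO/normal saline, tail-vein blood at 13 times from 10 min to 24 h. IV: 1 mg/kg tail vein in 5 % DMSO/30 % PEG400/65 % saline, 14 samples from 5 min to 24 h. Heparinised plasma precipitated with acetonitrile containing internal standard. Non-compartmental analysis on mean concentrations.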

[18] = Half life in male Sprague-Dawley rat at 10 mg/kg, po measured upto 24 hrs by triple quadrupole mass spectrometric analysis; type: ADME, organism-based; conditions: in vivo; in short: as §5

Sequence of Interleukin-1 receptor-associated kinase 1 (Homo sapiens) (P51617 whole entry, looked up): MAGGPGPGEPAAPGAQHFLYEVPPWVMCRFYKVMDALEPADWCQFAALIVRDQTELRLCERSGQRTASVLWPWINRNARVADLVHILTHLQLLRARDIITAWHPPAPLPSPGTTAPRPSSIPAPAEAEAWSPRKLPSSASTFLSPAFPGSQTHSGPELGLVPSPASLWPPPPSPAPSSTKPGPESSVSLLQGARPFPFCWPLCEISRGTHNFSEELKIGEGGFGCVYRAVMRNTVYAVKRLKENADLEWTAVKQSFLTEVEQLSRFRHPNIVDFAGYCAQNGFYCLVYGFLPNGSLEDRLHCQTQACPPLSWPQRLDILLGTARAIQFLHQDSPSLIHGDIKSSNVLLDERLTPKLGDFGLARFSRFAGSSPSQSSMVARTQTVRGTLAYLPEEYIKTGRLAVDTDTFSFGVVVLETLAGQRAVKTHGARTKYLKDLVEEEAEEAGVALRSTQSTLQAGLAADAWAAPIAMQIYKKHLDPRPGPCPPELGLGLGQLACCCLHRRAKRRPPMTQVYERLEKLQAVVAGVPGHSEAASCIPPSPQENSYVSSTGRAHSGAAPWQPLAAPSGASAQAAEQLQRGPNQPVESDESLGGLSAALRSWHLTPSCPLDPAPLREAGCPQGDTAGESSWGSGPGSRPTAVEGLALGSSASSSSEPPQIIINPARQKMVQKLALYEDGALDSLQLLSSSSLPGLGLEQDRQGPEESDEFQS

CC(=O)N1CCN(CCOc2cc(=O)oc3ccccc23)CC1
Activity (J774.A1 [1]): Dose-Dependent Effect
Activity (THP-1): Dose-Dependent Effect
inhibition (J774.A1 [2]): inactive
inhibition (J774.A1 [3]): inactive
inhibition [4]: 48.1%
Activity (Mus musculus [5]): Active
Activity (Mus musculus [6]): Active
Activity (Mus musculus [7]): Active
Activity (Mus musculus [8]): Active
Activity (Mus musculus [9]): Active
Activity (Mus musculus [10]): Active
Activity (Mus musculus [11]): Active
Activity [12]: Non-Toxic
Activity [13]: Toxic
Activity [14]: Non-Toxic
Activity [15]: Non-Toxic
Activity [16]: Non-Toxic
Tmax [17]: 0.67 h
half-life [18]: 2.36 h
